Source: ChEMBL document CHEMBL1122419, “alpha-Adrenergic activities of some substituted 2-(aminomethyl)imidazolines” (J Med Chem, 1983)

How the values were obtained:
[1] = target: Adrenergic receptor alpha-2 (Rattus norvegicus) (UniProt P22086+P19328+P22909); experiment: Clonidine antagonistic activity against alpha-2 adrenergic receptor in isolated, field -simulated vas deferens from rats; assay type: functional
Method in brief: (§1)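 Field-stimulated vas deferens from Sprague-Dawley rats (250-350 g). pA2 estimated from one or two test-compound concentrations, with at least three tissues per concentration. Agonist challenged was clonidine for α2 and methoxamine for α1.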

[2] = target: T1, Adrenergic receptor alpha-1 (Rattus norvegicus, UniProt P15823+P23944+P43140); experiment: Agonist activity against alpha-1 adrenergic receptor from rat vas deferens; assay type: functional
T1 sequence (P15823 whole entry): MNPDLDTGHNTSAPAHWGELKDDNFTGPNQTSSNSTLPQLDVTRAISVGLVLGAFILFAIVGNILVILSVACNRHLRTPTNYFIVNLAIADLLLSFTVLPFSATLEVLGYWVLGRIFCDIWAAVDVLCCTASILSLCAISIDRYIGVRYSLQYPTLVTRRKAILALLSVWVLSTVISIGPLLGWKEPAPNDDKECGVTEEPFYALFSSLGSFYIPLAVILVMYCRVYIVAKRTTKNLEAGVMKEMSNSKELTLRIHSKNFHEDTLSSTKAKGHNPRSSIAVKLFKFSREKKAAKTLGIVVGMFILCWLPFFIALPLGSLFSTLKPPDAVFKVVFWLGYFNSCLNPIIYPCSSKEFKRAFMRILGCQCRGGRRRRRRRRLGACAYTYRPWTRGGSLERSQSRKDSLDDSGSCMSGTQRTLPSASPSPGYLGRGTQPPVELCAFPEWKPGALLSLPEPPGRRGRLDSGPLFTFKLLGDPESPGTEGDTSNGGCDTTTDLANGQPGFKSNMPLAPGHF
T1 sequence (P23944 whole entry): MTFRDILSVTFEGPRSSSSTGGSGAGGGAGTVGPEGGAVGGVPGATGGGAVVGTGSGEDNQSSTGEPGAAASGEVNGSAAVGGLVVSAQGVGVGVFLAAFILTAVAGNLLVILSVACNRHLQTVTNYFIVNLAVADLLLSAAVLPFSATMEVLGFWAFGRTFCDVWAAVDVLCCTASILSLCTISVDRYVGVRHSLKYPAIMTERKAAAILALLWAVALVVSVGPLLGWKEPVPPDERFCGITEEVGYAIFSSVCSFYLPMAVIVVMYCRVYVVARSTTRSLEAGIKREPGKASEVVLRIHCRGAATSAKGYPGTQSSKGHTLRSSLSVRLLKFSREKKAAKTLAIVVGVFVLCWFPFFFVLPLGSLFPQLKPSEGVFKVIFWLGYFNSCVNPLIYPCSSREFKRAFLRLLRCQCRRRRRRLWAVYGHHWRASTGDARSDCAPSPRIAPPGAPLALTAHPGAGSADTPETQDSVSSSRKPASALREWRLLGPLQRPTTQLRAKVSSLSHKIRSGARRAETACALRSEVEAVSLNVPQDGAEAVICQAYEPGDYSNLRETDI
T1 sequence (P43140 whole entry): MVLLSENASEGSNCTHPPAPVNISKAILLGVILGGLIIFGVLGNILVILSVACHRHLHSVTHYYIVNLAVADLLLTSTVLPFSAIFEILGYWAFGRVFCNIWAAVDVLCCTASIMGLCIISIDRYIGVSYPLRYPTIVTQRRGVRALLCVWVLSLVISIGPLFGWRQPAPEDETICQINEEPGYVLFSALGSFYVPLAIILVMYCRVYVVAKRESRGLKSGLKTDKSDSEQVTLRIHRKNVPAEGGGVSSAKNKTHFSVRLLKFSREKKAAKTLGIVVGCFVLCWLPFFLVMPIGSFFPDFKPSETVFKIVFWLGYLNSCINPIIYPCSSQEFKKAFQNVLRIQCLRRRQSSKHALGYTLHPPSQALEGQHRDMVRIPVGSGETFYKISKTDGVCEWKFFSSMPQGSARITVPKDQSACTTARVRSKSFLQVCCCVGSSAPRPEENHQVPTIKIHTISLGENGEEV

[3] = target: T1, Adrenergic receptor alpha-1; experiment: Methoxamine antagonistic activity against alpha-1 adrenergic receptor in isolated, field -simulated vas deferens from rats; assay type: functional, tissue-based; method in brief: as §1
[4] = target: T2, Adrenergic receptor alpha-2 (Rattus norvegicus, UniProt P22086+P19328+P22909); experiment: Agonistic activity against alpha alpha-2 adrenergic receptor in isolated, field -simulated vas deferens from rats; assay type: functional
T2 sequence (P22086 whole entry): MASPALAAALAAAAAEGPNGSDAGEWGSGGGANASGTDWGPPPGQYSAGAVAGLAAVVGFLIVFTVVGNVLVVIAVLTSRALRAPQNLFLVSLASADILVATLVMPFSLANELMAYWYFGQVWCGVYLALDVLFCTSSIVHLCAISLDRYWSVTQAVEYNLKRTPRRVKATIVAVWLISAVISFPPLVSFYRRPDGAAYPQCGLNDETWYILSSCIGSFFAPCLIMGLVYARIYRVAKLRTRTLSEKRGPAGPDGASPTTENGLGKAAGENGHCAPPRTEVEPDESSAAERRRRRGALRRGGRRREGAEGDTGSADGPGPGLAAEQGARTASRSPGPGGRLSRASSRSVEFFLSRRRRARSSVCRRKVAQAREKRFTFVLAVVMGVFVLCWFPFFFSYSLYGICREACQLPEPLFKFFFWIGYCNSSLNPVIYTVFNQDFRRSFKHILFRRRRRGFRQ
T2 sequence (P19328 whole entry): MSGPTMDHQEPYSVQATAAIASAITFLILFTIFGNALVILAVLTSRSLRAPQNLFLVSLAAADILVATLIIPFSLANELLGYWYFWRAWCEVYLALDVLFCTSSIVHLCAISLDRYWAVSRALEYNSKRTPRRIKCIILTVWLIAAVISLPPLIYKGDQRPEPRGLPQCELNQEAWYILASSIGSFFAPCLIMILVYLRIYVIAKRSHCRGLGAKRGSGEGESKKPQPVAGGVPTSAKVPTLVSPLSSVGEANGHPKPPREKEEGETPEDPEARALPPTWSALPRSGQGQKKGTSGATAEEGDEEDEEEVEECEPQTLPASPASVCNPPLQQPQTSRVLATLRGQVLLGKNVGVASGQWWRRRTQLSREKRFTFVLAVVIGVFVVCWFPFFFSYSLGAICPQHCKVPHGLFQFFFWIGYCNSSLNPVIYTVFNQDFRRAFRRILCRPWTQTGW
T2 sequence (P22909 whole entry): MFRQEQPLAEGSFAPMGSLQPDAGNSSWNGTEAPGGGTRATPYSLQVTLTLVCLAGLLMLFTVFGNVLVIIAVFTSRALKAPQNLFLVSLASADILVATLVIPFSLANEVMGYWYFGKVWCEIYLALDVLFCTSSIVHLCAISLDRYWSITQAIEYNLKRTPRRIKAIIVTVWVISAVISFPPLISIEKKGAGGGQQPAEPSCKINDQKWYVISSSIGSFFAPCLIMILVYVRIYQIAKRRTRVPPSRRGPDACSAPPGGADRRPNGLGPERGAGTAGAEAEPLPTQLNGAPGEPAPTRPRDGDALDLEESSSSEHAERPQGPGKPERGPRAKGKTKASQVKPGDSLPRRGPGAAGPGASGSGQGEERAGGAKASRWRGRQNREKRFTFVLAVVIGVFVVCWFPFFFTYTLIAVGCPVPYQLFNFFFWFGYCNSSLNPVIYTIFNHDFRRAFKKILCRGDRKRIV

[5] = target: T3, Alpha-2A adrenergic receptor (Bos taurus, UniProt Q28838); experiment: Binding affinity against alpha-2 adrenergic receptor from calf cerebral cortex, using [3H]clonidine as the radioligand; assay type: tissue-based
T3 sequence (Q28838 whole entry): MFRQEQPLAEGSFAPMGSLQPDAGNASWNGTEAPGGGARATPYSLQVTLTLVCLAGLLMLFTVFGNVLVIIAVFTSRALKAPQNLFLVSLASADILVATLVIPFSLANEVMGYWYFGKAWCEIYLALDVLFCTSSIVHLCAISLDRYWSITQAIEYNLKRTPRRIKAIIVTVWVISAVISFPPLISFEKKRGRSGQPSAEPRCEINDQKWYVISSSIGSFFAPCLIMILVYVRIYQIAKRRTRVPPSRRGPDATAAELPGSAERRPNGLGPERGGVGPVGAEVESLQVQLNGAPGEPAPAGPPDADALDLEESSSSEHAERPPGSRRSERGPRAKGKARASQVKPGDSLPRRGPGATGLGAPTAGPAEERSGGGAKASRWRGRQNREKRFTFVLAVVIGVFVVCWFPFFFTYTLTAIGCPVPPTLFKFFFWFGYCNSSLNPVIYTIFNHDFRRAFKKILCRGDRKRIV

[6] = target: T2, Adrenergic receptor alpha-2; experiment: Agonistic activity against alpha-2 adrenergic receptor in isolated, field -simulated vas deferens from rats; assay type: functional
Method in brief: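 Field-stimulated vas deferens from Sprague-Dawley rats (250-350 g), pretreated with prazosin (78 nM). α2 agonism scored as inhibition of stimulation-induced contractions. […] Agonist activity confirmed by complete reversal of the inhibition by rauwolscine (280 nM).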

pA2 [1] | EC50 [2] [nM] | pA2 [3] | EC50 [4] [nM] | Ki [5] [nM] | EC50 [6] [nM] | SMILES
7.8 | – | – | – | – | – | Cc1ccc(N(CC2=NCCN2)c2cccc(O)c2)cc1
6.5 | > 1000 | 6 | > 1000 | 70 | – | Cc1ccc(N(CC2=NCCN2)C2CCCCC2)cc1
– | 61 | – | 74 | 7.1 | – | Oc1cccc(NCC2=NCCN2)c1
5.6 | 340 | – | > 2000 | 14 | – | Cc1ccc(NCC2=NCCN2)cc1
7.1 | 1600 | – | > 1000 | 14 | – | CCN(CC1=NCCN1)c1ccc(C)cc1
– | 50 | – | – | – | 53 | Clc1ccccc1NCC1=NCCN1
7 | 300 | – | > 2000 | 3.3 | – | Cc1ccc(N(C)CC2=NCCN2)cc1
7.5 | > 1000 | 7.6 | > 1000 | – | – | Cc1ccc(N(CC2=NCCN2)c2ccccc2)cc1
